Data taken from PMC3107912 (Bioorganic & medicinal chemistry letters, 2011).
Each block holds one compound with its values, some of them ahead of it.

Legend:
Type in all cases: cell-based
S1P4 receptor = biological target: T1, S1P4 receptor (Homo sapiens, UniProt O95977); experiment: S1P4 functional antagonist assay; conditions: for fold less potent than the hit (1) at S1P4: versus hit compound 1
T1 sequence (O95977 1-384): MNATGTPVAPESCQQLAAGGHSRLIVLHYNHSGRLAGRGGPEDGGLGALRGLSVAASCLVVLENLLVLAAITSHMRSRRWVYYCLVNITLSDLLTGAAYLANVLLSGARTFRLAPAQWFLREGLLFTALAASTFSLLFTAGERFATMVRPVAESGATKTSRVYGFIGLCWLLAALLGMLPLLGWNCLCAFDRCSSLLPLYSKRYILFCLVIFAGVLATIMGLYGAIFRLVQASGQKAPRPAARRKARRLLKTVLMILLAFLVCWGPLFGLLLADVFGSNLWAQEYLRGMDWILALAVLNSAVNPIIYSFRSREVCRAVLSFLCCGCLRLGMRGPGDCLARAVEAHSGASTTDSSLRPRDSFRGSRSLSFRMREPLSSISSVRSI
Method in brief: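 U2OS cells co-express a beta-arrestin/TEV protease fusion protein and a beta-lactamase reporter gene under the control of a UAS response element. Beta-lactamase expression is read as FRET from a cleavable, fluorogenic, cell-permeable beta-lactamase substrate. The test compound's antagonism of the S1P4 receptor is reported as an IC50.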

S1P3 = S1P3 (Homo sapiens, UniProt Q99500); experiment: S1P selectivity counter screen, functional assay at S1P3
Sequence of S1P3 (Q99500 whole entry, species assumed): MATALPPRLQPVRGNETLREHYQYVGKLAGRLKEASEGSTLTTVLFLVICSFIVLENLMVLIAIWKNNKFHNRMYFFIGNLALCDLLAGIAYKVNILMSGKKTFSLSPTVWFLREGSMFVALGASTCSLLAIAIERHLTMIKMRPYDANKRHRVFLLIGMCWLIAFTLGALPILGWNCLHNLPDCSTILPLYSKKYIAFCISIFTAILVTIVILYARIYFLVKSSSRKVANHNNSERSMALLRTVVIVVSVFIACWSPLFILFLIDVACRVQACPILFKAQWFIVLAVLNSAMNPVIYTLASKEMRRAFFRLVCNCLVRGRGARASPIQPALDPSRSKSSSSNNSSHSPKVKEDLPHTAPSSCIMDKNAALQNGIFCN

S1P2 = S1P2 (Homo sapiens, UniProt O95136); experiment: S1P selectivity counter screen, functional assay at S1P2
Sequence of S1P2 (O95136 whole entry, species assumed): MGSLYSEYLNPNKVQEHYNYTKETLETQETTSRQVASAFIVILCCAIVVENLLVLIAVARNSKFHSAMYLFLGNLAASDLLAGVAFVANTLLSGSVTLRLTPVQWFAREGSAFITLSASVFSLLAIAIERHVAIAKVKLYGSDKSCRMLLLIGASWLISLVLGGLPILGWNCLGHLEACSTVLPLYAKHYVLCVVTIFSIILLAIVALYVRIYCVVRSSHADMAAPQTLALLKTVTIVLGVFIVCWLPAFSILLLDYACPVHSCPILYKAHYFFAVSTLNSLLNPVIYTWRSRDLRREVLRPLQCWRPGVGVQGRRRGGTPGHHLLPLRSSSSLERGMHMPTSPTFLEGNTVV

S1P1 = S1P1 (Homo sapiens, UniProt P21453); experiment: S1P selectivity counter screen, functional assay at S1P1
Sequence of S1P1 (P21453 whole entry, species assumed): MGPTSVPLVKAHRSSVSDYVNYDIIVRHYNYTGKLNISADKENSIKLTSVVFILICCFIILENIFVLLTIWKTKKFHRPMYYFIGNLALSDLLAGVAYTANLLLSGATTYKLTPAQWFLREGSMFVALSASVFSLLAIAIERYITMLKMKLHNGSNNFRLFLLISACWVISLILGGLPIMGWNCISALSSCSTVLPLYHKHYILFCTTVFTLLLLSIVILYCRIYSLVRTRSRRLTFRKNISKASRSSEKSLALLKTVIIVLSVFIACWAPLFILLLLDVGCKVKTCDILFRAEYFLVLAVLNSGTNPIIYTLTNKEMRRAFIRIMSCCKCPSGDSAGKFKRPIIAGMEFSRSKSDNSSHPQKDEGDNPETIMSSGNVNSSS

SMILES: O=C(c1ccc(-c2cc(Cl)ccc2Cl)o1)N1CCc2ccccc21 [4j]
S1P4 activity in words (S1P4 receptor): suppressed completely the activity

SMILES: Cc1cc(C)c(N(C)C(=O)c2ccc(-c3cc(Cl)ccc3Cl)o2)c(C)c1 [4r]
fold less potent than the homolog 4q at S1P4 (S1P4 receptor; versus 4q): approximately 128 fold

SMILES: Cc1cc(CO)cc(C)c1NC(=O)c1ccc(-c2cc(Cl)ccc2Cl)o1 [4t]
IC50 (S1P4 receptor): 36 nM

SMILES: Cc1cccc(C)c1NC(=O)c1ccc(-c2ccc(Cl)cc2Cl)o1 [9a]
fold less potent than mono-chlorinated 9c at S1P4 (S1P4 receptor; versus 9c): 7 fold
fold less potent than the hit (1) at S1P4 (S1P4 receptor): 25 fold

The next lines start with the values.

fold less potent than the hit (1) at S1P4 (S1P4 receptor): 6 fold
SMILES: Cc1cccc(C)c1NC(=O)c1ccc(-c2cccc(Cl)c2)o1 [9b]

fold less potent than the hit (1) at S1P4 (S1P4 receptor): 3 fold
SMILES: Cc1cccc(C)c1N(C)C(=O)c1ccc(-c2ccccc2Cl)o1 [9c]

S1P4 activity in words (S1P4 receptor): inactive
SMILES: Cc1cccc(C)c1NC(=O)c1ccc(-c2c(C)cccc2C)o1 [9j]

fold more potent than 9k at S1P4 (S1P4 receptor; versus 9k): 1.5 fold
SMILES: Cc1cscc1-c1ccc(C(=O)Nc2c(C)cccc2C)o1 [9l]

IC50 (S1P3): > 25 µM
IC50 (S1P2): > 25 µM
IC50 (S1P1): > 25 µM
SMILES: Cc1cccc(C)c1NC(=O)c1ccc(-c2cc(Cl)ccc2Cl)o1 [compound 1, 5-(2,5-dichlorophenyl)-N-(2,6-dimethylphenyl)furan-2-carboxamide]
